Only some compounds are listed: those with a hit (about 1.6% of all), similar ones and a draw of the others.
DNMT1 inh: human DNMT1 methyltransferase inhibitors, primary screen, biochemical, molecular beacon, fluorescence, HinP1I cleavage, uHTS | DNA (cytosine-5)-methyltransferase 1 (Homo sapiens), P26358 | inhibition (reported as % activation of signal), % at 10 µM | hit rate 0.83% among 360,000; in the data active = inhibition above about 50%
Scp1 inh: Scp-1 phosphatase inhibitors, primary screen, biochemical, colorimetric, uHTS; Carboxy-terminal domain RNA polymerase II polypeptide A small phosphatase 1 (Homo …; Recombinant Scp1, phosphopeptide, malachite green phosphate absorbance; inhibition, % at 20 µM; hit rate 0.88% among 340,000; AID 493091, 2011;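 active = inhibition above about 50% at 20 µM, limit read from the data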;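 note: plate controls were DMSO wells with enzyme for no effect and wells lacking enzyme for full effect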
Target sequence (Q9GZU7 76-261 limits assumed): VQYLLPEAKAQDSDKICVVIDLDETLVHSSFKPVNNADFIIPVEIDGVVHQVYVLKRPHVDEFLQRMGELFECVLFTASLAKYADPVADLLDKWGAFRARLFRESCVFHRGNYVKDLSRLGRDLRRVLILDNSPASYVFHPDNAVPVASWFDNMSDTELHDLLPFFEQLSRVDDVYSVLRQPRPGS
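Material – SCP-1 phosphatase catalytic domain, residues 76-261 · Buffer or medium – Acidic Tris acetate buffer with magnesium and detergent · Also added – Phospho 17-mer peptide substrate · Compound – single 20 µM dose, 1% DMSO · Times – 45 min room-temperature reaction, 5 min colour, 30 min stabiliser · Technique – Phosphate-binding colour reagent, absorbance read at 630 nm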
F508del corr: F508del CFTR correction, initial screen, CFBE line, single point; activity (quench increase), % at 7.58 µM; CFBE cells, YFP halide quenching; stimulated with forskolin plus potentiator P3; % fluorescence drop versus neutral controls; hit rate 0.36% among 350,000; AID 720511, 2013;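 active = mean added fluorescence quench of at least 8% versus neutral control, with both replicates also reaching 8%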;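 note: cells transiently co-express mutant CFTR-F508del with the halide-sensitive YFP; corrector assay measuring rescue of mutant channel to the surface after 24 h compound exposure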
STEP block: STEP phosphatase inhibitors, primary screen, biochemical, fluorescence intensity, uHTS; recombinant STEP, OMFP fluorogenic substrate; hit rate 0.25% among 360,000; inhibition, % at 20 µM; Tyrosine-protein phosphatase non-receptor type 5 (Homo sapiens), P54829;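 active = inhibition at 20 µM, scaled per plate between control wells, above about 37%, limit read from the data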;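 note: 0% = DMSO with enzyme and substrate and 100% = substrate only without enzyme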
Target sequence (P54829 whole entry, looked up): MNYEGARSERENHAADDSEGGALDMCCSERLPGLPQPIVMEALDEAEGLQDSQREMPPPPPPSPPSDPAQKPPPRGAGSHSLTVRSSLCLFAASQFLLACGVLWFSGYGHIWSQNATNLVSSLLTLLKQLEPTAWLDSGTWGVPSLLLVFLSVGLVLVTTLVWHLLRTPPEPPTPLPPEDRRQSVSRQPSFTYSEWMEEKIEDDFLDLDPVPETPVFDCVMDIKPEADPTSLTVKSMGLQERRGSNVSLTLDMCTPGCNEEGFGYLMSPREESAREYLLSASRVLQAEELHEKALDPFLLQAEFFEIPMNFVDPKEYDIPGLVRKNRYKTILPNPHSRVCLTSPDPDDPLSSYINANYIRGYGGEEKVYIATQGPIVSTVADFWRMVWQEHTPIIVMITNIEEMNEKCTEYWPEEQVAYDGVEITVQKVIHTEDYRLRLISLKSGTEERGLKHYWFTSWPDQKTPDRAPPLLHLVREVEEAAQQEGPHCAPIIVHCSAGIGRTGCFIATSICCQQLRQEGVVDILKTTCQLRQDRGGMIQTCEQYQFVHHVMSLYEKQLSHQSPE
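Material: STEP (striatal-enriched tyrosine phosphatase) enzyme, cell-free | Medium: 50 mM Bis-Tris pH 6.0 with 2.5 mM DTT and 0.005% Tween 20 | Read-out: Percent inhibition scaled to no-enzyme and uninhibited-enzyme controls, plate-pattern corrected | Signal: Fluorescence read at 480 nm ex / 540 nm em | Times: 20 min reaction, room temperature, in the dark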
LMPTP inh: LMPTP phosphatase inhibitors, primary screen, biochemical, fluorescence intensity, uHTS; Low molecular weight phosphotyrosine protein phosphatase (Homo sapiens), P24666; recombinant LMPTP-A, OMFP fluorogenic substrate; inhibition, % at 20 µM; hit rate 0.22% among 360,000;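 active = compounds that cut the enzyme signal by at least half of the control window in the single-dose screen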;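 note: plate controls were DMSO wells with enzyme plus substrate for no effect and substrate without enzyme for full effect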
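Material: LMPTP-A; amount: 0.625 nM enzyme; doses: single 20 µM dose; times: reaction 50 min, room temperature, dark; technique: fluorescence intensity of OMFP turnover product; benchmarks: no-enzyme and uninhibited controls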
SUMO1 PPI mod: modulators of SUMO1 protein-protein interactions, primary screen, biochemical, uHTS; Small ubiquitin-related modifier 1 (Homo sapiens), P63165; SUMO1 binding to a labelled peptide, TR-FRET, 1 h; inhibition, % at 20 µM; hit rate 0.33% among 360,000; in the data active = inhibition above about 37%
Scp-1 conf: Scp-1 phosphatase inhibitors, retest, confirmation, biochemical, colorimetric, single concentration; hit rate 61% among 2,500; AID 540281, 2011; inhibition, % at 20 µM; shares compounds with Scp1 inh; recombinant SCP-1 catalytic domain, phosphate release, malachite green absorbance;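 note: plate controls were DMSO with enzyme for no effect and buffer wells lacking enzyme for full effect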
Scp-1 MG ctr: colorimetric readout interference by compounds, confirmation, artefact control for Scp-1 inhibitor project, biochemical, single concentration | shares compounds with Scp1 inh | Colorimetric interference counterscreen, malachite green absorbance 630 nm | apparent inhibition (interference), % at 20 µM | 2,500 tested, under 10 active | AID 540313, 2011;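 note: compounds added after enzyme reaction finished so only phosphate colour detection is probed; plate controls were DMSO wells with completed Scp-1 reaction for no effect and substrate wells lacking enzyme for full effect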
Scp1 DSF: Scp-1 binding by thermal shift, confirmation, orthogonal assay for Scp-1 inhibitor project, biophysical, differential scanning fluorimetry; Recombinant SCP1, Sypro Orange thermal shift Tm; shares compounds with Scp1 inh; hit rate 25% among 1,500; AID 540329, 2011; thermal shift relative to vanadate control, % at 40 µM;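 active = substances whose mean melting-temperature shift, as a percentage of the reference inhibitor's shift, reaches about 5.3%, limit read from the data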;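 note: 0% = Tm of DMSO wells and 100% = Tm with sodium orthovanadate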
Beacon interf DR: spectral interference with molecular beacon fluorescence, dose response, artefact control for DNMT1 inhibitor project, biochemical, fluorescent molecular beacon; spectral interference counter-screen; IC50, µM; shares compounds with DNMT1 inh; 200 tested, under 10 active; call rule not given here
DNMT1 inh conf: DNMT1 methyltransferase inhibitor retest, confirmation, biochemical, molecular beacon, fluorescence, single concentration; DNMT1 molecular beacon HinP1I cleavage; shares compounds with DNMT1 inh; hit rate 8% among 2,300; inhibition, % at 10 µM; AID 602385, 2012;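 active = average inhibition of at least 30% in the single-concentration confirmation test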
DNMT1 interf: beacon fluorescence artifact counter-screen; DNMT1 molecular beacon spectral interference counterscreen, fluorescence 485/520; hit rate 1% among 2,300; activation (fluorescence interference), % at 10 µM; shares compounds with DNMT1 inh;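 active = activation of at least 30% at 10 µM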;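 note: DNMT1 catalytic domain with a HinP1I cleavage step and a FAM/dabcyl DNA beacon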
Numbers without * were called inactive; . = no result given.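 Rule for the calls, unless noted: active = inhibition of at least 30% at 20 µM; inactive = the rest.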

SMILES	DNMT1 inh	Scp1 inh	F508del corr	STEP block	LMPTP inh	SUMO1 PPI mod	Scp-1 conf	Scp-1 MG ctr	Scp1 DSF	DNMT1 inh conf	DNMT1 interf	others
O=C(CSc1nc2c(sc3ccccc32)c(=O)n1CCc1ccccc1)NCc1ccco1	64.7*	4.9	.	2.3	-1.0	0.2	.	.	.	2.8	-3.7
O=C(COc1ncnc2ccccc12)c1ccc(Cl)cc1	-2.5	4.5	-0.9	-0.6	-0.8	-2.5	.	.	.	.	.
Cc1ccc(-c2cnc3c(c2)C(=O)N([C@H](C)CO)C[C@H](C)[C@H](CN(C)C(=O)c2ccccc2)O3)cc1	.	.	-1.5	.	.	.	.	.	.	.	.
NC(=N\N=Cc1ccco1)/C(N)=N/N=Cc1ccco1	54.7*	61.6*	3.1	6.6	35.6	2.1	39.4*	-11.4	1.4	3.6	4.5
c1coc(-c2nnc3sc(Cc4cccs4)nn23)c1	66.5*	86.3*	.	4.2	26.4	18.9	60.7*	-11.4	1.1	0.4	-0.7
COc1ccc(N2Cc3cccc(C(=O)N4CCN(C(=O)c5ccco5)CC4)c3C2=O)cc1	80.3*	92.3*	0.2	2.9	10.2	9.3	60.2*	-18.4	3.5	29.4	-1.8	Beacon interf DR=>99
COc1ccc(OC)c(NC(=O)COC(=O)c2cc3c(s2)CCC3)c1	89.2*	79.2*	1.6	15.8	32.3	6.5	52.5*	-26.5	4.5	19.3	1.6
Cc1cc(C)c(NC(=O)CS(=O)CC(=O)Nc2ccc(N3CCOCC3)cc2)c(C)c1 (stereo not drawn)	0.8	-3.0	-1.3	1.4	-0.6	-0.7	.	.	.	.	.
O=C(CSc1ccccn1)Nc1ccc2c(c1)C(=O)c1ccccc1C2=O	87.0*	107.5*	.	40.7*	49.0	35.3	68.8*	0.1	7.8*	12.8	-6.3
COc1ccc(CN2CC(C(=O)NCCCOC(C)C)CC2=O)cc1 (stereo not drawn)	-1.2	-12.7	.	0.0	-2.6	0.7	-5.6	-6.5	.	.	.
CC[N+](CC)(CC)CCCCOc1ccc2c(c1)C(=O)c1cc(OCCCC[N+](CC)(CC)CC)ccc1-2	50.1*	98.7*	3.1	0.9	6.6	-47.4	10.3	1.7	.	13.1	-1.9
OCC(CO)(CO)N=Cc1c(O)ccc2ccccc12	-11.1	-2.7	.	-10.0	0.6	-4.9	.	.	.	.	.
CCCSc1nc(C)c(-c2csc(C(C#N)=C3CCCC3)n2)cc1C#N	92.3*	57.3*	.	5.9	15.6	22.3	59.9*	-11.8	4.5	-1.4	-1.6
C=C(C)C(=O)Nc1cccc(C2=NOC3(C2)C[C@@H](C(N)=O)N(C(=O)/C(C)=C/C)C3)c1 (stereo partly drawn)	109.7*	99.4*	2.5	8.5	-2.1	98.2*	68.5*	-7.9	-6.9	101.5*	-1.7	Beacon interf DR=>99
O=C(N/N=C/c1ccc([N+](=O)[O-])o1)c1cn2ccc3ccccc3c2n1	55.1*	80.2*	0.3	-0.9	7.3	28.8	-11.4	-16.4	.	2.9	-2.4
COc1ccccc1NC(=O)COC(=O)c1cc2c(s1)CCC2	94.3*	66.3*	-1.0	39.6	27.1	10.7	73.3*	-3.8	-0.4	2.5	13.6
C[n+]1ccccc1/C=C/c1cc(Br)ccc1O	-9.3	-9.7	0.0	0.7	0.8	-23.7	.	.	.	.	.
O=C(C[C@@H]1CC[C@H]2[C@@H](COC[C@H](O)CN2Cc2ccccc2F)O1)NCc1ccccc1F	.	.	3.2	.	.	.	.	.	.	.	.
CCOc1ccc(N2CC(C(=O)Nc3ccc(N4CCOCC4)cc3)CC2=O)cc1 (stereo not drawn)	-2.2	-0.6	.	-2.2	-0.9	-1.5	-2.1	-14.5	.	.	.
COc1ccc(-c2cn(CC[C@@H]3CC[C@H](NC(=O)CCN4CCCCC4)[C@H](CO)O3)nn2)cc1	.	.	-3.1	.	.	.	.	.	.	.	.
Cc1ccc(S(=O)(=O)Cc2ccc(C(=O)N3CCc4ccccc4C3)o2)cc1	81.0*	75.5*	1.2	5.3	8.1	0.1	54.1*	-18.6	-0.7	4.9	3.9
COc1ccc(NS(=O)(=O)c2cccc(C(=O)NNC(=O)c3ccccc3O)c2)cc1	1.6	-15.2	1.6	-0.7	-0.9	3.3	.	.	.	.	.
CCOC(=O)C1CCN(c2c(NCCCN3CCN(Cc4ccccc4)CC3)c(=O)c2=O)CC1	0.5	-6.1	.	0.0	-2.6	-4.0	.	.	.	.	.
CCOc1ccc(NC(=O)c2ccc(N)cc2)cc1	-2.4	-9.1	-0.2	-0.9	-0.6	-1.0	.	.	.	.	.
CC(=O)N1CCc2cc(S(=O)(=O)CCC(=O)N3CCN(c4ccccc4F)CC3)ccc21	2.8	5.1	0.4	-0.2	0.0	-3.6	.	.	.	.	.
O=C(COC(=O)c1c2c(nc3ccccc13)/C(=C\c1ccco1)CC2)NC1CCCC1	97.3*	90.7*	0.6	17.5	65.2*	41.8*	61.0*	-14.2	15.1*	20.1	-2.4
